# Measurements taken from ChEMBL document CHEMBL1671691 (Antimicrob Agents Chemother, 2010).
# Activity calls are given as the source filed them. The rule behind the calls is not given here.
# Experiments:
# Influenza A virus [1] = test: (§1) Antiviral activity against oseltamivir-susceptible zanamivir-, adamantane-resistant Influenza A virus (A/Bethesda/956/2006(H3N2)) harboring neuraminidase R292K mutant and M2 S31N mutant infected in MDCK cells assessed as inhibition of viral replication after 3 days by microscopic analysis using crystal violet stain; assay type: functional, organism-based
# Influenza B virus [2] = test: microbe, parasite or virus in culture; settings: B/Memphis/20/96, MDCK, 72 h
# Influenza A virus [3] = test: Antiviral activity against Influenza A virus (A/Washington/29/2009(H1N1)) harboring neuraminidase H275Y mutant infected in MDCK cells from Mill Hill assessed as log reduction in viral titer at 1.6 uM after 24 hrs by immunofluorescent assay; assay type: functional
# Procedure, shortened: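 Yield reduction in MDCK-ATCC or MDCK-Mill Hill cells infected at MOI ∼0.01. Adsorption 1 h at 4°C, washed, then DMEM with 2 μg/ml TPCK-trypsin and drug. At 24 h, supernatants were titrated by immunofluorescent focus assay on MDCK cells with anti-NP monoclonals and FITC secondary. Titres as log10 FFU per 100 μl; detection limit <10 FFU. Quadruplicate, mean ± SD.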
# Influenza A virus [4] = test: Antiviral activity against Influenza A virus (A/Washington/29/2009(H1N1)) harboring neuraminidase H275Y mutant infected in MDCK cells from ATCC assessed as inhibition of viral replication after 3 days by microscopic analysis using crystal violet stain; assay type: functional
# Procedure, shortened: (§2)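 Confluent MDCK-ATCC monolayers infected with virus diluted to give 15–45 plaques/well. Adsorption 1 h at 37°C without drug, then washed. Overlaid with 0.8% agarose in MEM containing drug plus TPCK-trypsin: 3 μg/ml for seasonal viruses, 2 μg/ml for 2009 A(H1N1). Incubated 3 days at 37°C, 5% CO2. Ethanol-fixed, crystal violet-stained, plaques counted. EC50 by curve fit; duplicates on three occasions, mean ± SD.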
# Influenza A virus [5] = test: Antiviral activity against adamantane-resistant zanamivir-,oseltamivir-susceptible Influenza A virus (A/pdm/New York/18/2009 (H1N1)) harboring M2 V28I, S31N mutant infected in MDCK cells assessed as inhibition of viral replication after 3 days by microscopic analysis using crystal violet stain; assay type: functional, organism-based, Influenza A virus (A/New York/18/2009(H1N1))
# Procedure, shortened: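 Plaque reduction on confluent MDCK-ATCC monolayers: pretitrated virus (15–45 plaques per well) adsorbed 1 h at 37°C without drug, then washed with PBS. Agarose overlay (0.8%, in MEM) with drug added, 3 days at 37°C. Cells fixed with 70% ethanol, stained with crystal violet, plaques counted. EC50 from curve fitting, averaged over three separate experiments in duplicate, ± SD.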
# Influenza A virus [6] = test: Antiviral activity against adamantane-resistant zanamivir-,oseltamivir-susceptible Influenza A virus (A/pdm/California/05/2009 (H1N1)) harboring M2 V28I, S31N mutant infected in MDCK cells assessed as inhibition of viral replication after 3 days by microscopic analysis using crystal violet stain; assay type: functional, organism-based, Influenza A virus (A/California/05/2009(H1N1))
# Influenza A virus [7] = test: Antiviral activity against adamantane-susceptible zanamivir-, oseltamivir-resistant Influenza A virus (A/Santiago/5248/2008(H1N1)) harboring neuraminidase D198E mutant infected in MDCK cells assessed as inhibition of viral replication after 3 days by microscopic analysis using crystal violet stain; assay type: functional, organism-based
# Influenza A virus [8] = test: Antiviral activity against adamantane-, zanamivir-susceptible oseltamivir-resistant Influenza A virus (A/Florida/21/2008(H1N1)) harboring neuraminidase H274Y mutant infected in MDCK cells assessed as inhibition of viral replication after 3 days by microscopic analysis using crystal violet stain; assay type: functional, organism-based
# Procedure, shortened: (§3)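 MDCK-ATCC confluent monolayers infected with pretitrated virus (15–45 plaques per well), 1 h adsorption at 37°C, 5% CO2, without drug. Inoculum removed, PBS wash, then 0.8% agarose overlay in MEM with drug and 3 μg/ml TPCK-trypsin. 3 days at 37°C, ethanol fixation, crystal violet stain, plaques counted. EC50 by curve fit, mean of three experiments in duplicate ± SD.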
# Influenza A virus [9] = test: Antiviral activity against adamantane-, oseltamivir-, zanamivir-resistant Influenza A virus (A/Idaho/01/2009(H1N1)) harboring neuraminidase H274Y mutant infected in MDCK cells assessed as inhibition of viral replication after 3 days by microscopic analysis using crystal violet stain; assay type: functional, organism-based, Influenza A virus (A/Idaho/01/2008(H1N1)); procedure, shortened: as §2
# Influenza B virus [10] = test: Antiviral activity against oseltamivir-susceptible zanamivir-, adamantane-resistant Influenza B virus B/Memphis/20/1996 harboring neuraminidase R152K mutant infected in MDCK cells assessed as inhibition of viral replication after 3 days by microscopic analysis using crystal violet stain; assay type: functional, cell-based, B/Memphis/20/96
# Influenza A virus [11] = test: (§4) Antiviral activity against 0.001 MOI adamantane-resistant zanamivir-,oseltamivir-susceptible Influenza A virus (A/pdm/Mexico/4604/2009(H1N1)) harboring M2 V28I, S31N mutant infected in MDCK cells assessed as determination of viral titer in cell culture at 1.6 uM after 24 hrs by immunofluorescence assay; assay type: functional, organism-based; settings: Influenza A virus (A/Mexico/4604/2009(H1N1))
# Procedure, shortened: (§5)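 Focus inhibition assay: confluent MDCK monolayers infected at MOI ∼0.001–0.1. Adsorption 1 h at 4°C, washed twice, then DMEM with 2 μg/ml TPCK-trypsin and drug for 24 h at 37°C. Cells fixed in methanol/acetic acid at −20°C, immunostained with anti-NP monoclonals and FITC secondary, and foci counted. Supernatants also titrated by focus assay. Quadruplicate on two occasions.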
# Influenza A virus [12] = test: as §1, with “(A/Texas/12/2007 (clone)(H3N2))” for “(A/Bethesda/956/2006(H3N2))”, “E119V” for “R292K”, “and harboring” for “and”; assay type: functional, organism-based, Influenza A virus (A/Texas/12/2007(H3N2)); procedure, shortened: as §3
# Influenza A virus [13] = test: Antiviral activity against oseltamivir-susceptible zanamivir-, adamantane-resistant Influenza A virus (A/Wuhan/395/1995-like (H3N2)) harboring neuraminidase E119V mutant infected in MDCK cells assessed as inhibition of viral replication after 3 days by microscopic analysis using crystal violet stain; assay type: functional, organism-based
# Influenza A virus [14] = test: as §1, with “(A/pdm/Illinois/10/2009(H1N1))” for “(A/Bethesda/956/2006(H3N2))”, “M2 V28I, S31N” for “neuraminidase R292K”, “neuraminidase H274Y” for “M2 S31N”; assay type: functional, organism-based, (A/Illinois/10/2009(H1N1))
# [15] = Antiviral activity against adamantane-, oseltamivir-, zanamivir-resistant Influenza B virus (B/Illinois/03/2008) harboring neuraminidase E119A mutant infected in MDCK cells assessed as inhibition of viral replication after 3 days by microscopic analysis using crystal violet stain; assay type: functional, cell-based; procedure, shortened: as §2
# Influenza A virus [16] = test: as §4, with “(A/pdm/California/04/2009(H1N1))” for “(A/pdm/Mexico/4604/2009(H1N1))”; assay type: functional, organism-based; settings: A/California/04/2009(H1N1); procedure, shortened: as §5
# Influenza A virus [17] = test: Antiviral activity against adamantane-resistant zanamivir-,oseltamivir-susceptible Influenza A virus (A/Massachusetts/03/2009(H3N2)) harboring M2 S31N mutant infected in MDCK cells assessed as inhibition of viral replication after 3 days by microscopic analysis using crystal violet stain; assay type: functional, organism-based; procedure, shortened: as §2
# Influenza A virus [18] = test: Antiviral activity against Influenza A virus (A/Illinois/10/2009(H1N1)) harboring neuraminidase H275Y mutant infected in MDCK cells from Mill Hill assessed as inhibition of viral replication after 3 days by microscopic analysis using crystal violet stain; assay type: functional
# Influenza A virus [19] = test: Antiviral activity against adamantane-resistant zanamivir-,oseltamivir-susceptible Influenza A virus (A/New York/34/2008(H1N1)) harboring M2 L26I mutant infected in MDCK cells assessed as inhibition of viral replication after 3 days by microscopic analysis using crystal violet stain; assay type: functional, organism-based; procedure, shortened: as §2
# Influenza A virus [20] = test: Antiviral activity against adamantane-resistant zanamivir-,oseltamivir-susceptible Influenza A virus (A/Florida/01/2009(H3N2)) harboring M2 S31N mutant infected in MDCK cells assessed as inhibition of viral replication after 3 days by microscopic analysis using crystal violet stain; assay type: functional, organism-based; procedure, shortened: as §2
smiles,measurement,setting,value
NC(=O)c1nc(F)cnc1O [FAVIPIRAVIR],EC50,Influenza A virus [1],1210 nM
same,EC50,Influenza B virus [2],1210 nM
same,log10FFU,Influenza A virus [3],5.4
same,log10FFU,Influenza A virus [4],0.78
same,EC50,Influenza A virus [5],890 nM
same,EC50,Influenza A virus [6],830 nM
same,EC50,Influenza A virus [7],4700 nM
same,EC50,Influenza A virus [8],1590 nM
same,EC50,Influenza A virus [9],2930 nM
same,EC50,Influenza B virus [10],570 nM
same,Activity,Influenza A virus [11],Active
same,EC50,Influenza A virus [12],5220 nM
same,EC50,Influenza A virus [13],5410 nM
same,EC50,Influenza A virus [14],22500 nM
same,EC50,[15],3000 nM
same,Activity,Influenza A virus [16],Active
same,EC50,Influenza A virus [17],4200 nM
same,log10FFU,Influenza A virus [18],5.03
same,EC50,Influenza A virus [19],190 nM
same,EC50,Influenza A virus [20],450 nM
